Tests used:
[1] = Pseudo-first order rate of beta-lactam cleavage at pH 9.2 and 35 degrees C; assay type: ADME
Summary of the method: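 Alkaline hydrolysis at pH 9.2 and 35.0 °C, followed as loss of absorbance near 260 nm. This is a slightly lower pH than a pH 9.94 carbonate buffer (NaHCO3 + Na2CO3 + NaCl, μ = 0.5). Pseudo-first-order k is obtained by least squares over the linear regions at 95% confidence.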

[2] = V max(beta-lactam) measured in dimethyl sulfoxide; assay type: ADME
Summary of the method: (§1)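 IR stretching frequencies measured in dimethyl sulfoxide solution. Frequencies are calibrated against the rotational bands of the vapor.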

Escherichia coli [3] = test: Minimum inhibitory concentration (MIC) against Escherichia coli NIHJ JC-2 in gradient plate method; assay type: functional
Summary of the method: (§2)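 Gradient plate technique. Compound is incorporated into a tilted bottom agar layer, then overlaid horizontally with compound-free agar. A 10^6 cells/mL suspension is streaked across the gradient and incubated at 37 °C for 18–20 h. MIC is calculated from the growth distance along the streak and the original bottom-layer concentration.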

Klebsiella pneumoniae [4] = test: Minimum inhibitory concentration (MIC) against Klebsiella pneumoniae SRL-1 in gradient plate method; assay type: functional; summary of the method: as §2
[5] = V max(amide I) measured in dimethyl sulfoxide; assay type: ADME; summary of the method: as §1
Escherichia coli [6] = test: Minimum inhibitory concentration (MIC) against Escherichia coli NIHJ JC-2 in agar dilution method; assay type: functional
Summary of the method: (§3)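 Agar dilution on sensitivity test agar. Overnight tryptose broth culture diluted in the same broth to about 10^6 cells/mL and inoculated onto agar containing serial twofold dilutions of antibiotic. Incubated at 37 °C for 18–20 h. MIC taken as the lowest concentration inhibiting visible growth.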

Klebsiella pneumoniae [7] = test: Minimum inhibitory concentration (MIC) against Klebsiella pneumoniae SRL-1 iin agar dilution method; assay type: functional; summary of the method: as §3
Klebsiella pneumoniae [8] = test: Minimum inhibitory concentration (MIC) against Klebsiella pneumoniae SRL-1 in agar dilution method; assay type: functional; summary of the method: as §3

Row | k [1] | Vmax [2] | MIC (Escherichia coli [3]) | MIC (Klebsiella pneumoniae [4]) | Vmax [5] | MIC (Escherichia coli [6]) | MIC (Klebsiella pneumoniae [7]) | MIC (Klebsiella pneumoniae [8]) | SMILES
1 | 0.127 h⁻¹ | 1779.2 cm⁻¹ | 0.29 µg/mL | 0.3 µg/mL | 1665.4 cm⁻¹ |  |  |  | Cn1nnnc1SCC1=C(C(=O)[O-])N2C(=O)[C@@H](NC(=O)C(C(=O)[O-])c3ccc(O)cc3)C2OC1.[Na+].[Na+] (some centres undefined)
2 | 0.0148 h⁻¹ | 1774.5 cm⁻¹ |  |  | 1668.2 cm⁻¹ | 12.5 µg/mL |  | 12.5 µg/mL | Cn1nnnc1SCC1=C(C(=O)[O-])N2C(=O)[C@@](C)(NC(=O)C(C(=O)[O-])c3ccc(O)cc3)C2OC1.[Na+].[Na+] (some centres undefined)
3 | 0.0239 h⁻¹ | 1770 cm⁻¹ | 1.5 µg/mL | 2.3 µg/mL | 1669 cm⁻¹ |  |  |  | Cn1nnnc1SCC1=C(C(=O)[O-])N2C(=O)[C@@H](NC(=O)C(C(=O)[O-])c3ccc(O)cc3)C2SC1.[Na+].[Na+] (some centres undefined)
4 | 0.178 h⁻¹ | 1771.8 cm⁻¹ | 0.09 µg/mL | 0.06 µg/mL | 1686.6 cm⁻¹ | 0.1 µg/mL | 0.1 µg/mL |  | CO[C@@]1(NC(=O)C(C(=O)[O-])c2ccc(O)cc2)C(=O)N2C(C(=O)[O-])=C(CSc3nnnn3C)COC21.[Na+].[Na+] (some centres undefined)

Continued, compound first:

Row | SMILES | k [1] | Vmax [2] | MIC (Escherichia coli [3]) | MIC (Klebsiella pneumoniae [4]) | Vmax [5] | MIC (Escherichia coli [6]) | MIC (Klebsiella pneumoniae [7]) | MIC (Klebsiella pneumoniae [8])
5 | CO[C@@]1(NC(=O)Cc2ccc(O)cc2)C(=O)N2C(C(=O)[O-])=C(CSc3nnnn3C)CSC21.[Na+] (some centres undefined) | 0.0351 h⁻¹ | 1768.1 cm⁻¹ | 0.5 µg/mL | 1.3 µg/mL | 1690.6 cm⁻¹ |  |  | 
6 | CO[C@@]1(NC(=O)C(C(=O)[O-])c2ccc(O)cc2)C(=O)N2C(C(=O)[O-])=C(CSc3nnnn3C)CSC21.[Na+].[Na+] (some centres undefined) | 0.0239 h⁻¹ | 1767.8 cm⁻¹ | 0.55 µg/mL | 0.37 µg/mL | 1682.3 cm⁻¹ | 0.78 µg/mL | 0.39 µg/mL | 
7 | CO[C@@]1(NC(=O)Cc2ccc(O)cc2)C(=O)N2C(C(=O)[O-])=C(CSc3nnnn3C)COC21.[Na+] (some centres undefined) | 0.228 h⁻¹ | 1772.9 cm⁻¹ | 0.08 µg/mL | 0.1 µg/mL | 1694.9 cm⁻¹ |  |  | 
8 | Cn1nnnc1SCC1=C(C(=O)[O-])N2C(=O)[C@@H](NC(=O)Cc3ccc(O)cc3)C2OC1.[Na+] (some centres undefined) | 0.139 h⁻¹ | 1778.2 cm⁻¹ | 0.34 µg/mL | 0.31 µg/mL | 1674.5 cm⁻¹ |  |  | 
9 | COC1(NC(=O)C(C(=O)[O-])c2ccc(O)cc2)C(=O)N2C(C(=O)[O-])=C(CSc3nnnn3C)CCC21.[Na+].[Na+] (centres undefined) | 0.0694 h⁻¹ | 1757 cm⁻¹ |  |  | 1684.5 cm⁻¹ | 6.25 µg/mL |  | 3.13 µg/mL
10 | Cn1nnnc1SCC1=C(C(=O)[O-])N2C(=O)[C@@H](NC(=O)Cc3ccc(O)cc3)C2SC1.[Na+] (some centres undefined) | 0.0227 h⁻¹ | 1773.1 cm⁻¹ | 1.2 µg/mL | 1.4 µg/mL | 1676.3 cm⁻¹ |  |  | 

Source: ChEMBL document CHEMBL1122389, “Synthesis and substituent effects on antibacterial activity, alkaline hydrolysis rates, and infrared absorption frequencies of some cephem analogues related to latamoxef (moxalactam)” (J Med Chem, 1983)
